High-throughput results (PubChem BioAssay)
SENP8 block-1: SENP8 protease inhibitors, primary screen, biochemical, luminescence. Sentrin-specific protease 8 (Homo sapiens), Q96LD8. purified SENP8, Z-RLRGG-aminoluciferin cleavage. inhibition, % at 10 µM. hit rate 1.2% among 330,000; in the data active = inhibition above about 50%
SENP8 block-2: human SENP8 protease inhibitors, primary screen, biochemical, fluorescence, Nedd8 protein substrate, uHTS; inhibition, % at 20 µM; recombinant SENP8; hit rate 0.64% among 360,000; AID 602440, 2012; in the data active = inhibition mostly above about 40%, no sharp cut-off; inactive = mostly below about 27%
SENP7 block: SENP7 protease inhibitors, primary screen, biochemical, luminescence, uHTS | inhibition, % at 5 µM | hit rate 1.5% among 330,000 | recombinant SENP7, Z-RLRGG-aminoluciferin luminescence, 40 min | Sentrin-specific protease 7 (Homo sapiens), Q9BQF6 | AID 434973, 2010;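 active = inhibition above about 50% at the single test dose, limit read from the data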;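 also: plate controls were DMSO with enzyme for no effect and no enzyme buffer wells for full effect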
Target sequence (Q9BQF6 706-1050 limits assumed): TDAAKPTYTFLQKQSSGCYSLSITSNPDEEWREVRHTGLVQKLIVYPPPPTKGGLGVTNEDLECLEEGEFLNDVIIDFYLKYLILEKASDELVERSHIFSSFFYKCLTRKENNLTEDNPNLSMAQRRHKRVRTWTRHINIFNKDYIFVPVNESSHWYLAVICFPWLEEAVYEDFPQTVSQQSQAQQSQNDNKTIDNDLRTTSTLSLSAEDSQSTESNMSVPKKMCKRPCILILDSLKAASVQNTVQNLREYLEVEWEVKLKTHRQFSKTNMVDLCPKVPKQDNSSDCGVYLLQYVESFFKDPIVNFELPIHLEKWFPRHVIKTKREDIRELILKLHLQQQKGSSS
SENP6 block: SENP6 protease inhibitors, primary screen, biochemical, luminescence, uHTS; Recombinant SENP6 catalytic domain, aminoluciferin luminescence; inhibition, % at 10 µM; hit rate 1.8% among 330,000;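 active = inhibition above about 50% at the single tested dose, limit read from the data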;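 also: plate controls were DMSO wells with enzyme for no effect and DMSO wells lacking enzyme for full effect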
Platelet DG rel: inhibitors of platelet dense granule secretion, primary screen, cell-based, MLPCN, human platelets | human platelet-rich plasma, SFLLRN dense granule ATP release, luminescence | inhibition, %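 (compounds screened at 7.5 µM in platelet-rich plasma)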 | hit rate 0.22% among 300,000 | AID 1663, 2009;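 active = mean replicate score, as percent of positive control, at or above 50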
SENP1 FRET inh: human SENP1 catalytic domain inhibitors, primary screen, biochemical, FRET, uHTS; hit rate 0.21% among 360,000; recombinant SENP1 catalytic domain, CyPet-SUMO1-YPet FRET cleavage; inhibition, % at 10 µM;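 active = inhibition at least 30% at 10 µM, raw YFP signal under a set limit, fluorescence ratio 0.5 to 1.5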;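 also: 0% = enzyme with DMSO and 100% = no enzyme wells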
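Controls: no-enzyme wells low, DMSO-plus-enzyme wells high control. Test system: human recombinant His6-tagged SENP1 catalytic domain enzyme. Reagent: SFCypet-SUMO1-SFYpet FRET protein substrate, 25 nM final. Doses: one dose per compound, 10 µM, 0.5% DMSO. Detection: FRET, CFP and YFP emission. Timing: 50 min reaction at room temperature.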
SENP8 conf: SENP8 protease inhibitors, retest, confirmation, biochemical, luminescence, single concentration | shares compounds with SENP7 block | Recombinant SENP8, Z-RLRGG-aminoluciferin luminescence, 60 min | inhibition, % at 12.5 µM | AID 488912, 2010 | hit rate 40% among 6,200;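 active = mean inhibition across replicates above about 50%, limit read from the data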
SENP6 conf: SENP6 protease inhibitors, confirmation, biochemical, luminescence, single concentration; shares compounds with SENP7 block; recombinant SENP6, Z-RLRGG-aminoluciferin luminescence; inhibition, % at 12.5 µM; hit rate 58% among 6,200; AID 488915, 2010
SENP7 confirm: SENP7 protease inhibitors, retest, confirmation, biochemical, luminescence, single concentration; shares compounds with SENP7 block; recombinant SENP7, Z-RLRGG-aminoluciferin luminescence, 40 min; inhibition, % at 12.5 µM; hit rate 69% among 6,200; AID 488917, 2010
Casp3 select: caspase-3 protease inhibitors, confirmation, selectivity assay for SENP inhibitor project, biochemical, single concentration | shares compounds with SENP7 block | purified caspase-3, Z-DEVD-aminoluciferin luminescence, 60 min | inhibition, % at 12.5 µM | hit rate 60% among 6,200;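 active = mean inhibition above about 50%, limit read from the data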;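 also: plate controls were enzyme with DMSO for no effect and wells without caspase-3 for full effect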
Luc interf: counter-screen for SENP inhibitors: luminescence interference; shares compounds with SENP7 block; Pre-incubated SENP8/Z-RLRGG-aminoluciferin, luciferase luminescence interference; inhibition, % at 12.5 µM; hit rate 39% among 6,200;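 active = mean inhibition above about 50% when retested at one dose, limit read from the data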;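 also: plate controls were DMSO wells with completed reaction for no effect and substrate without enzyme for full effect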
The depositor's hits bear a star. An excerpt weighted towards active compounds, which were near 2.6% of everything screened.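 The calls were made as follows, unless noted: active = mean inhibition above about 50% in the one-dose retest (limit read from the data); inactive = the rest.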

`COc1ccc(S(=O)(=O)N2CCC(C(=O)Nc3ccccc3N3CCCCC3)CC2)cc1OC` gave SENP8 block-1 -2.8, SENP8 block-2 9.2, SENP7 block 2.0, SENP6 block -2.3, Platelet DG rel -2.4 and SENP1 FRET inh -0.7.
Nc1cccc2c1C(=O)N(CCOc1ccc(F)cc1)C2=O was read as SENP8 block-1 48.9, SENP8 block-2 -320.9, SENP7 block 54.7*, SENP6 block 68.3*, Platelet DG rel 8.1, SENP1 FRET inh -27.6, SENP8 conf 54.7*, SENP6 conf 48.5, SENP7 confirm 84.7*, Casp3 select 53.1* and Luc interf 4.6.
O=C1CCCC(O)=C1N=Nc1cccc(C(=O)O)c1 was read as SENP8 block-1 60.8*, SENP8 block-2 20.8, SENP7 block 80.0*, SENP6 block 76.5*, Platelet DG rel -7.5, SENP1 FRET inh -0.5, SENP8 conf 13.9, SENP6 conf 78.1*, SENP7 confirm 95.5*, Casp3 select 21.6 and Luc interf 69.5*.
For CC1(C(=O)NCc2ccccc2)CN(S(C)(=O)=O)CC(=O)N1Cc1cccc(F)c1 (stereo not drawn) the results were SENP8 block-2 12.3 and SENP1 FRET inh -1.5.
For Cc1cc(C=C2C(=O)c3ccccc3C2=O)c(C)n1C the results were SENP8 block-1 56.5*, SENP8 block-2 18.3, SENP7 block 2.9, SENP6 block 66.2*, Platelet DG rel -6.6, SENP1 FRET inh -29.6, SENP8 conf 9.7, SENP6 conf 36.6, SENP7 confirm 71.9*, Casp3 select 37.1 and Luc interf 7.4.
Cc1cc(NS(C)(=O)=O)c(=O)n(Cc2cccc(C(F)(F)F)c2)c1 was read as SENP8 block-2 -204.9 and SENP1 FRET inh -10.5.
CCCc1cc(C(=O)Nc2ccc(F)cc2F)no1 was read as SENP8 block-1 38.3, SENP8 block-2 13.1, SENP7 block 40.3, SENP6 block 62.9*, Platelet DG rel 6.8, SENP1 FRET inh 3.0, SENP8 conf 7.7, SENP6 conf 38.7, SENP7 confirm 71.0*, Casp3 select 60.0* and Luc interf 0.0.
For O=C(N=Nc1c(O)[nH]c2ccccc12)c1cccs1 the results were SENP8 block-1 66.5*, SENP8 block-2 15.4, SENP7 block 82.1*, SENP6 block 81.9*, Platelet DG rel 5.3, SENP1 FRET inh 3.3, SENP8 conf 51.9*, SENP6 conf 80.3*, SENP7 confirm 93.0*, Casp3 select 81.9* and Luc interf 20.1.
